From article PMC7263024 (General and comparative endocrinology, 2019)
Entries after “also recorded” stand apart in the source; their conditions may differ.

What was measured:
gMc1r/gMrap2 = assay: cAMP-reporter gene assay, gMc1r co-expressed with gMrap2; assay type: cell-based, spotted gar (Lepisosteus oculatus); details: Fig. 3B, vs gMc1r alone; for effect of gMrap2 co-expression on Vmax value: hACTH(1–24) P = 0.43, NDP-MSH p = 0.42, T-test; for effect of gMrap2 co-expression on ligand sensitivity: p = 0.12 (hACTH(1–24)), p = 0.28 (NDP-MSH)
Summary of the method: (§1)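 CHO cells (F12K, 10% FBS, 37 °C, 5% CO2) nucleofected with 2 μg each of gar receptor cDNA, with or without gar Mrap1 or Mrap2, plus CRE-luciferase. After 48 h, stimulated 4 h at 37 °C in serum-free medium with hACTH(1–24) 10−13–10−6 M or NDP-MSH 10−12–10−6 M. Luminescence read after a 5 min luciferase reagent step. Medium-only background subtracted. EC50 from Michaelis-Menten fits; triplicates.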

gMc5r = assay: cAMP-reporter gene assay, gMc5r expressed alone; assay type: cell-based, spotted gar (Lepisosteus oculatus); details: p = 0.07, T-test
gMc3r = assay: cAMP-reporter gene assay, gMc3r expressed alone; assay type: cell-based, spotted gar (Lepisosteus oculatus); details: p = 0.03
zebrafish Mc4r = details: 2013, cited from earlier work
gMc4r/gMrap2 = assay: cAMP-reporter gene assay, gMc4r co-expressed with gMrap2; assay type: cell-based, spotted gar (Lepisosteus oculatus); details: Fig. 5B; vs gMc4r alone; p < 0.001 (both ligands); T-test
gMc1r = assay: cAMP-reporter gene assay, gMc1r expressed alone; assay type: cell-based, spotted gar (Lepisosteus oculatus); details: comparison of EC50 values, p < 0.001
gMc5r/gMrap1 = assay: cAMP-reporter gene assay, gMc5r co-expressed with gMrap1; assay type: cell-based, spotted gar (Lepisosteus oculatus); details: Fig. 6A, 6B, vs gMc5r alone; for effect of gMrap1 co-expression on Vmax: hACTH(1–24) p = 0.44, NDP-MSH p = 0.01, T-test; for effect of gMrap1 co-expression on ligand sensitivity: hACTH(1–24) p = 0.5, NDP-MSH p = 0.64
Summary of the method: as §1

gMc3r/gMrap2 = assay: cAMP-reporter gene assay, gMc3r co-expressed with gMrap2; assay type: cell-based, spotted gar (Lepisosteus oculatus); details: Fig. 4B, vs gMc3r alone; for effect of gMrap2 co-expression on Vmax value: hACTH(1–24) p – 0.99, NDP-MSH p > 0.001 (so in the source), T-test; for effect of gMrap2 co-expression on ligand sensitivity: p = 0.98 (both ligands)
gMc1r/gMrap1 = assay: cAMP-reporter gene assay, gMc1r co-expressed with gMrap1; assay type: cell-based, spotted gar (Lepisosteus oculatus); details: Fig. 3A, vs gMc1r alone; for effect of gMrap1 co-expression on Vmax value: hACTH(1–24) p < 0.001, NDP-MSH p = 0.02, T-test; for effect of gMrap1 co-expression on ligand sensitivity: p = 0.90 (hACTH(1–24)), p = 0.92 (NDP-MSH)
Summary of the method: as §1

gMc4r/gMrap1 = assay: cAMP-reporter gene assay, gMc4r co-expressed with gMrap1; assay type: cell-based, spotted gar (Lepisosteus oculatus); details: Fig. 5A, vs gMc4r alone; for effect of gMrap1 co-expression on ligand sensitivity: p = 0.49 (hACTH(1–24)), p = 0.98 (NDP-MSH)
Summary of the method: as §1

hMc2r/mMrap1 = details: ref Liang et al., 2011; cited from earlier work
gMc3r/gMrap1 = assay: cAMP-reporter gene assay, gMc3r co-expressed with gMrap1; assay type: cell-based, spotted gar (Lepisosteus oculatus); details: Fig. 4A, vs gMc3r alone; for effect of gMrap1 co-expression on ligand sensitivity: p = 0.49 (hACTH(1–24)), p = 0.98 (NDP-MSH)
Summary of the method: as §1

gMc2r/gMrap1 = assay: cAMP-reporter gene assay, gMc2r co-expressed with gMrap1; assay type: cell-based, spotted gar (Lepisosteus oculatus)
Summary of the method: as §1

mouse Mc4r = details: activation by NDP-MSH; ref Asai et al., 2013; cited from earlier work
gMc5r/gMrap2 = assay: cAMP-reporter gene assay, gMc5r co-expressed with gMrap2; assay type: cell-based, spotted gar (Lepisosteus oculatus); details: Fig. 6A, 6B, vs gMc5r alone; for effect of gMrap2 co-expression on Vmax: hACTH(1–24) p = 0.001, NDP-MSH p = 0.007, T-test; for effect of gMrap2 co-expression on ligand sensitivity: hACTH(1–24) p = 0.5
Summary of the method: as §1

gMc4r = assay: cAMP-reporter gene assay, gMc4r expressed alone; assay type: cell-based, spotted gar (Lepisosteus oculatus); details: p = 0.11
Summary of the method: as §1

gMc2r = assay: cAMP-reporter gene assay, gMc2r expressed alone; assay type: cell-based, spotted gar (Lepisosteus oculatus); details: Fig. 2A; CHO cells, CRE-Luciferase, 4 h at 37 °C, 10^−13M to 10^−6M; n = 3
Summary of the method: as §1

gMc2r/gMrap2 = assay: cAMP-reporter gene assay, gMc2r co-expressed with gMrap2; assay type: cell-based, spotted gar (Lepisosteus oculatus); details: Fig. 2A, CHO cells, CRE-Luciferase, 4 h at 37 °C, 10^−13M to 10^−6M, n = 3
Summary of the method: as §1

[1] = test system: Gallus gallus (chicken; c) Mc5r with cMrap1; details: ref Thomas et al., 2018; cited from earlier work
Mc2r and Mc5r orthologs = details: ref Thomas et al., 2018, Dores et al., Barney et al., 2019; cited from earlier work
hMc2r = details: ref Metherell et al., 2005; Sebag and Hinkle, 2007; cited from earlier work

| Substance | effect of gMrap2 co-expression on Vmax value (gMc1r/gMrap2) | effect of gMrap2 co-expression on ligand sensitivity (gMc1r/gMrap2) | effect of gMrap2 co-expression on Vmax (gMc4r/gMrap2) | effect of gMrap1 co-expression on Vmax (gMc5r/gMrap1) | effect of gMrap1 co-expression on ligand sensitivity (gMc5r/gMrap1) | effect of gMrap2 co-expression on Vmax value (gMc3r/gMrap2) | effect of gMrap2 co-expression on ligand sensitivity (gMc3r/gMrap2) | effect of gMrap1 co-expression on Vmax value (gMc1r/gMrap1) | effect of gMrap1 co-expression on ligand sensitivity (gMc1r/gMrap1) | effect of gMrap1 co-expression on Vmax value (gMc4r/gMrap1) | effect of gMrap1 co-expression on ligand sensitivity (gMc4r/gMrap1) | effect of gMrap1 co-expression on Vmax value (gMc3r/gMrap1) | effect of gMrap1 co-expression on ligand sensitivity (gMc3r/gMrap1) | effect of gMrap2 co-expression on Vmax (gMc5r/gMrap2) | effect of gMrap2 co-expression on ligand sensitivity (gMc5r/gMrap2) | efficacy of hACTH(1–24) compared with NDP-MSH (gMc4r) | other results |
| --- | --- | --- | --- | --- | --- | --- | --- | --- | --- | --- | --- | --- | --- | --- | --- | --- | --- |
| Nle^4, D-Phe^7-α-MSH [NDP-MSH] | no effect on the Vmax value | no effect, in either a positive or negative manner, on the sensitivity of gMc1r | statistically higher than the Vmax for the dose response curve when gMc4r was expressed alone; also recorded: comparable in magnitude to the Vmax value for the gMc4r/gMrap2 cells stimulated hACTH(1–24); also recorded: the amplitude of stimulation (Vmax) also increased for both ligands | increase in Vmax | had no effect on sensitivity to stimulation; also recorded: no effect, either positive or negative, on the sensitivity of the receptor | decrease in the Vmax value | no effect either positive or negative on the sensitivity of gMc3r | decrease in the Vmax value | had no effect on sensitivity to stimulation; also recorded: no effect on the sensitivity of gMc1r | no effect on the Vmax value | had no effect on sensitivity to stimulation; also recorded: no statistical effect on the sensitivity of gMc4r | no effect on the Vmax value | had no effect on sensitivity to stimulation | increase in Vmax | did not increase sensitivity; also recorded: no effect, either positive or negative, on the sensitivity of the receptor | can be activated with equal efficacy | EC50 of NDP-MSH compared with hACTH (1–24) (gMc5r): not statistically different from stimulation with hACTH (1–24); sensitivity to NDP-MSH compared with hACTH(1–24) (gMc3r): higher sensitivity for stimulation by NDP-MSH than by stimulation with hACTH(1–24); effect of Mrap2 co-expression on ligand sensitivity (zebrafish Mc4r; activation by NDP-MSH, ref Sebag et al.): enhances ligand sensitivity of the receptor to activation by NDP-MSH; sensitivity to NDP-MSH compared with hACTH(1–24) (gMc1r): much more sensitive to stimulation by NDP-MSH than to stimulation by hACTH(1–24); response to NDP-MSH (hMc2r/mMrap1): did not evoke a response; activation of gMc2r/gMrap1 by NDP-MSH (gMc2r/gMrap1; Fig. 2B, CHO cells, 4 h at 37 °C, 10^−12M to 10^−6M, n = 3): low level of activation (only at 10^−7M and 10^−6M); also recorded: activation was observed, but only at concentrations of 10^−7 M and 10^−6M; also recorded: weak activation only at 10 ^7M and 10^−6M; also recorded: could be activated to a limited degree by NDP-MSH at concentrations of 10^−7M and 10^−6M; degree of stimulation relative to stimulation at saturation by hACTH(1–24) (gMc2r/gMrap1; NDP-MSH at 10^−6 M vs 10^−9M hACTH(1–24), Fig. 2B): roughly 40%; effect of Mrap2 co-expression on ligand sensitivity (mouse Mc4r): enhances ligand sensitivity of the receptor to activation by NDP-MSH |
| hACTH(1–24): Human (h) ACTH(1–24), purchased from Sigma-Aldrich; 96% primary sequence identity with gACTH(1–24) | no effect on the Vmax value | no effect, in either a positive or negative manner, on the sensitivity of gMc1r | statistically higher than the Vmax for the dose response curve when gMc4r was expressed alone; also recorded: the amplitude of stimulation (Vmax) also increased for both ligands | no change in the Vmax value | had no effect on sensitivity to stimulation; also recorded: negligible shift in sensitivity; also recorded: no effect, either positive or negative, on the sensitivity of the receptor | no effect on the Vmax value | no effect either positive or negative on the sensitivity of gMc3r | decrease in the Vmax value | had no effect on sensitivity to stimulation | no effect on the Vmax value | had no effect on sensitivity to stimulation; also recorded: no statistical effect on the sensitivity of gMc4r | no effect on the Vmax value | had no effect on sensitivity to stimulation | increase in the Vmax value | did not affect sensitivity; also recorded: no effect, either positive or negative, on the sensitivity of the receptor | can be activated with equal efficacy | activation of gMc2r expressed alone by hACTH(1–24) (gMc2r): activation of gMc2r did not occur when the receptor was expressed alone; also recorded: did not result in activation of the receptor; also recorded: no activation when expressed alone; activation of gMc2r co-expressed with gMrap2 (gMc2r/gMrap2): activation did not occur; also recorded: gMrap2 did not facilitate activation of gMc2r; activation of gMc2r co-expressed with gMrap2 (gMc2r/gMrap2; listed as hACTH (1–24)): there was no activation; effect of gMrap1 co-expression on ligand sensitivity (gMc3r/gMrap1; listed as hACTH (1–24)): no effect either positive or negative on sensitivity; activation of gMc2r co-expressed with gMrap1 by hACTH(1–24) (gMc2r/gMrap1; Fig. 2A, CHO cells, CRE-Luciferase, 4 h at 37 °C, n = 3): obligatory requirement for co-expression with gMrap1 in order for the receptor to be activated by hACTH(1–24); also recorded: activation of the receptor was recovered; concentration at which activation reached saturation (gMc2r/gMrap1; Fig. 2B, CHO cells, 4 h at 37 °C): 10^−9 M; effect of cMrap1 co-expression on sensitivity to stimulation [1]: significantly increased the sensitivity |
| ACTH |  |  |  |  |  |  |  |  |  |  |  |  |  |  |  |  | effect of Mrap2 co-expression on sensitivity for activation by ACTH (zebrafish Mc4r; ref Josep Agulleiro et al.): sensitivity for activation by ACTH increases as well; effect of Mrap1 co-expression on sensitivity to stimulation by ACTH (Mc2r and Mc5r orthologs): enhanced sensitivity to stimulation by ACTH; stimulation of hMc2r/Mrap1 by ACTH (hMc2r): in the correct configuration to be stimulated by ACTH |
